# Screening data (PubChem BioAssay)
# Dynein transport = dynein cargo transport inhibition; 220,000 tested, 0.47% active; z-score, hits read low; 3617.4 mouse cells, GR-EGFP nuclear translocation imaging; test concentration mostly 20 µM; stimulated with dexamethasone, 1 µM; active compounds read low;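 active = plate z-score of nuclear minus cytoplasmic receptor signal below a set negative limit, without overly bright fluorescence or cell loss, cut at about -3.5 in these data, passing the limit was not always enough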;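 note: z-score of nuclear minus cytoplasmic ring GR-EGFP intensity difference per well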
#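 Medium: Induction medium lacking tetracycline, stripped serum | Probe or stimulus: 1.0 µM final dexamethasone stimulus | Schedule: 48 h induction, then 1 h compound, then 30 min agonist, 37 °C | Signal: Automated 10x imaging of fixed Hoechst-stained cells | Evaluation: Per-cell GR-EGFP intensity, nucleus versus surrounding cytoplasmic ring, well-averaged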
# MEKK2mut PB1 HTS = signal of MEK5 binding to mutant human MEKK2 PB1 domain; 290,000 tested, 0.35% active; percent response, % at 10 µM; AID 1530; bead flow cytometry, Alexa488-MEK5 binding to MEKK2 mutant; in the data active = percent response above about 24%, passing the limit was not always enough
# MEKK2wt PB1 HTS = raises or lowers MEK5 binding to wildtype human MEKK2 PB1 domain. 290,000 tested, 1.1% active. binding response (% of control), % at 10 µM. bead flow cytometry, Alexa488-MEK5 binding to MEKK2 WT; actives lie on both sides. AID 1531. Q9Y2U5; in the data active = binding response below about 67% or above about 130%
# MEKK3 PB1 HTS = raises or lowers MEK5 binding to the human MEKK3 PB1 domain; Q99759; bead-based flow cytometry, Alexa488-MEK5 binding to MEKK3; actives lie on both sides; 0 = blocked by unlabeled MEK5, 100 = vehicle; binding response (% of control), % at 10 µM; 290,000 tested, 1.4% active; AID 1529;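 active = binding response more than 3 SD above or below the average of its plate-row segment, actives on both sides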;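 note: Alexa488 bead fluorescence after subtracting the streptavidin-only scavenger bead signal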
# Beta2AR agonist = agonists of human beta-2 adrenergic receptor inducing internalization. 340,000 tested, 0.43% active. AID 504454. Am2.2-beta2AR cells, FAP receptor internalization, flow cytometry. response, % (concentration not given with the values). P07550;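 active = response above a set limit, near 3 SD of response in nonfluorescent compounds, cut at about 42% in these data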
# ATG4B inhibitor = ATG4B (human) cysteine protease inhibition; ATG4B cleavage of LC3-PLA2, NBD-HPC fluorescence, 1 h; inhibition, % at 8.33 µM; 340,000 tested, 0.51% active; AID 504462; in the data active = inhibition above about 40%
# Target sequence (Q9Y4P1 whole entry, looked up): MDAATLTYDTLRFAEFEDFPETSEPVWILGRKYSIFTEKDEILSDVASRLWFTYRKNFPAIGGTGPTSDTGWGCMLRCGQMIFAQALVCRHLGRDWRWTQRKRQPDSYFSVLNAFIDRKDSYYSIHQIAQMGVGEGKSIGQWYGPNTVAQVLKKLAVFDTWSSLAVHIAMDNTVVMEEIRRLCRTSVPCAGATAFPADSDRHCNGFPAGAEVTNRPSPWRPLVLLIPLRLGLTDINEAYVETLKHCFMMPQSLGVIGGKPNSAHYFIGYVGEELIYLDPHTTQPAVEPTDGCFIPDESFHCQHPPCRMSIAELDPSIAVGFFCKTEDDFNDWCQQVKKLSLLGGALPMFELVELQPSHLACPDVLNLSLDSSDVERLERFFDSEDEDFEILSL
# MEKK2wt confirm = raises or lowers MEK5 binding to wildtype human MEKK2, retest; binding response (% of control), % at 10 µM; 5,900 tested, 2.4% active; shares compounds with MEKK3 PB1 HTS; bead flow cytometry, Alexa488-MEK5 binding to MEKK2 WT; actives lie on both sides; in the data active = binding response below about 16% or above about 210%; inactive = in between
# MEKK2mut confirm = signal of MEK5 binding to mutant human MEKK2, retest. shares compounds with MEKK3 PB1 HTS. bead flow cytometry, Alexa488-MEK5 binding to MEKK2 mutant. percent response, % at 10 µM. 5,900 tested, 2% active. AID 1893; in the data active = percent response mostly above about 71%, no sharp cut-off; inactive = mostly below about 38%;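 note: higher means compound restores mutant binding toward wildtype level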
# MEKK3-MEK5 inh = MEKK3-MEK5 PB1 inhibition, single concentration confirmation; shares compounds with MEKK3 PB1 HTS; bead flow cytometry, Alexa488-MEK5 binding to MEKK3; active compounds read low; binding response (% of control), % at 10 µM; 5,900 tested, 1.8% active; AID 1894;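 active = binding response below 72% of control, or above a set upper limit, though filed actives all read lower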;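 note: 100% = DMSO only wells and 0% = binding blocked by excess unlabeled MEK5; lower values mean stronger disruption of MEK5 binding to MEKK3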
# * = called active by the depositor; x = not tested or not shown; + = active, no number; [ ] = remark or other dose. Hits are enriched below; roughly 2.9% of the tested compounds scored in any of these assays.
SMILES,Dynein transport,MEKK2mut PB1 HTS,MEKK2wt PB1 HTS,MEKK3 PB1 HTS,Beta2AR agonist,ATG4B inhibitor,MEKK2wt confirm,MEKK2mut confirm,MEKK3-MEK5 inh
COCCCC1CCN(C(=O)C2CCC(=O)N(CC3CCCCC3)C2)CC1 (stereo not drawn),x,5,109,103,0,-1,x,x,x
COc1ccc(NC(=O)c2cc(-c3cc(C)cc(C)c3O)n[nH]2)cc1Cl,0.65,9,167*,107,9,16,150,16,102
CCN(CC)CCCn1c2c(c(SCC(=O)Nc3ccc4c(c3)OCCO4)nc1=O)CCC2,x,x,x,x,6,-1,x,x,x
COC(=O)Cn1c(=NC(=O)c2ccc(OC)c(OC)c2)sc2cc(OC)ccc21,-0.69,-2,101,106,2,-21,x,x,x
CCCN(CC(=O)Nc1ccccc1C)C(=O)Cc1c(C)nc2ccccc2c1C,x,x,x,x,-10,-10,x,x,x
CCC(C)c1ccc(S(=O)(=O)N2CCN(C(C)CC(=O)O)CC2)cc1 (stereo not drawn),-0.14,0,101,102,2,-5,x,x,x
CC(C)C(=O)Nc1ccc(-c2nc3cccnc3o2)cc1,-0.0048,1,102,101,30,-8,x,x,x
Cn1c(=O)oc2cc(S(=O)(=O)NCc3ccccc3)ccc21,-0.54,1,98,98,2,-6,x,x,x
COC(=O)c1ccccc1NC(=O)CCCn1nc([N+](=O)[O-])cc1C,-0.83,0,94,80,-2,-4,x,x,x
CCCc1ccc2oc(C(=O)N(C)CCn3ccnc3C)c(C)c2c1,x,24*,117,113,5,20,104,-2,102
Cc1cc(Br)ccc1-n1[nH]c(C)c(C=Nc2cccc3nsnc23)c1=O,0.56,-17,41*[inhibitor],86,-2,-3,88,-11,99
Cn1c(=O)[nH]c(=O)c2c1nc(Sc1ccccc1)n2CCc1ccccc1,0.36,5,99,100,-4,7,x,x,x
Cc1n[nH]c(=O)c2c(NC(=O)COC(=O)Cc3ccc(Cl)cc3Cl)oc(C)c12,x,x,x,x,5,4,x,x,x
CCOc1nc2cnccc2n(CC(=O)Nc2c(C)cccc2CC)c1=O,x,4,102,100,-2,5,x,x,x
CC(C)n1c(O)c(/C=C2\C=Nc3ccccc32)sc1=Nc1ccccc1,-0.23,-35,22*[inhibitor],13*[inhibitor],-6,18,106,0,100
CC(C)=C(NC(=O)c1ccccc1)C(=O)N/N=C/c1ccc(O)cc1,0.52,0,19*[inhibitor],100,11,-12,101,2,100
O=C(NNC(=S)Nc1ccc(Br)cc1)c1ccc(N2CCOCC2)c([N+](=O)[O-])c1,0.58,0,112,137*,1,10,104,0,102
Cc1sc2ncn(CC(=O)OC(C)C(=O)NC(C)(C)C)c(=O)c2c1C (stereo not drawn),1.5,1,98,101,-6,-11,x,x,x
O=C(CN1N=C(c2ccc(Cl)cc2)CCC1=O)NCc1cccnc1,0.38,1,110,142*,-8,21,99,-2,103
CCC1Oc2ccc(C)cc2N(CC(=O)N(Cc2ccc(C)o2)C2CC(C)(C)NC(C)(C)C2)C1=O (stereo not drawn),2.3,8,100,116,0,-2,x,x,x
CN(C)c1ccc(C(CNS(=O)(=O)c2ccc3ccccc3c2)c2c[nH]c3ccccc23)cc1 (stereo not drawn),-0.55,-1,107,104,-2,11,x,x,x
CCN(CC)CCNC(=O)c1ccc2c(=O)n(CCc3ccccc3)c(=O)[nH]c2c1,0.15,13,135*,125*,-1,-11,107,5,101
CNC(=O)C1(C)C=CCN1C(=O)c1ccccc1 (stereo not drawn),1.9,5,97,111,-7,-4,x,x,x
OC(CNCCc1ccccc1)COc1ccc(OCC(O)CNCCc2ccccc2)cc1 (stereo not drawn),5.2,40,172*,98,24,-8,172,39,107
O=S(=O)(Nc1nc2ccccc2nc1Nc1ccc(N2CCOCC2)cc1)c1cc(Cl)ccc1Cl,-0.38,0,102,150*,10,-1,105,7,105
SMILES,Dynein transport,MEKK2mut PB1 HTS,MEKK2wt PB1 HTS,MEKK3 PB1 HTS,Beta2AR agonist,ATG4B inhibitor,MEKK2wt confirm,MEKK2mut confirm,MEKK3-MEK5 inh
CSc1ccc(-c2sc(Nc3ccccc3)n[n+]2-c2ccccc2)cc1,x,10,148*,106,-21,-6,121,31,102
C#CCNC(=O)C(C)c1ncc(C(F)(F)F)cc1Cl (stereo not drawn),-0.034,-6,93,98,6,-2,x,x,x
COc1cc(/C=N/Nc2ccc(Cl)cc2)ccc1OC(=O)c1cccs1,-0.73,-2,89,46*[inhibitor],2,6,95,-6,95
CN(C)S(=O)(=O)c1ccc(NC(=O)C2CC3C=CC2C3)cc1 (stereo not drawn),0.43,-46,9.0*[inhibitor],3.0*[inhibitor],1,4,92,-16,79
O=C(COC(=O)CCc1c[nH]c2ccccc12)NCc1ccc(Cl)cc1,0.75,-1,2.0*[inhibitor],2.0*[inhibitor],6,-1,101,-3,102
CCN1C(=O)/C(=C/c2cccs2)SC1=Nc1ccc(OC)cc1,0.11,1,104,104,-1,-6,x,x,x
